# Compound activity as filed in PubChem.
# In the library only some 3.1% were active in any assay of this set; here they are far more common.
# CHO parental Ca = ATP-evoked calcium signal inhibitors, parental CHO, primary screen, counter-screen for OX1R antagonist project, cell-based, fluorescence, Fluo-8 calcium dye. parental CHO-K1, ATP-induced calcium, Fluo-8 fluorescence. inhibition, % at 5.6 µM. 330,000 compounds, 0.63% hits. AID 463079, 2010;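 active = inhibition above that plate's mean sample inhibition plus 3 SD, cut at about 26% in these data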;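 note: 0% = ATP-challenged DMSO wells and 100% = DMSO wells without ATP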
#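 Material: Parental CHO cells | Reagent: ATP | Compound dosing: Single nominal dose of 5.6 µM per compound | Detection: Intracellular calcium via Fluo-8 no-wash fluorescent dye | Read-out: % inhibition of ATP-induced calcium mobilization | Benchmarks: Low control ATP plus DMSO, high control DMSO only | Replicates: Singlicate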
# OX1R antag-1 = antagonists of human orexin 1 receptor (OX1R); OX1R-expressing cells, FRET antagonist read-out; inhibition, % at 6.6 µM; 330,000 compounds, 1.8% hits; in the data active = inhibition mostly above about 38%, no sharp cut-off; inactive = mostly below about 40%;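 note: 0% = agonist challenge alone and 100% = reference antagonist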
# GalR3 antagonist = GalR3 antagonists in HEK293 cells, primary screen, cell-based, fluorescence readout | HEK293 GalR3-CNG cAMP membrane potential fluorescence; galR3 body fused to GalR1 C-terminus | inhibition, % at 3 µM | 360,000 compounds, 0.44% hits | Galanin receptor type 3 (Homo sapiens), O60755;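 active = inhibition above the screen-wide average plus 3 SD, cut at about 13% in these data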;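 note: forskolin and galanin both at EC90 stimulate the cells; cAMP rise reported by CNG channel membrane potential dye signal; 0% = forskolin plus galanin with DMSO and 100% = forskolin alone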
# OX1R antag-2 = OX1R (HCRTR1) antagonists, primary screen, fluorescence, CHO/OX1R cells, Fluo-8 calcium, orexin A; Orexin/Hypocretin receptor type 1 (Homo sapiens), O43613; 330,000 compounds, 0.43% hits; Fluo-8 calcium fluorescence; AID 434989, 2010; inhibition, % at 5 µM;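 active = inhibition above its plate's threshold, mean inhibition of all tested compounds on the plate plus 3 SD, cut at about 37% in these data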;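 note: 0% = orexin A challenge wells and 100% = SB-334867-A antagonist wells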
# GPR7 antag = GPR7 receptor antagonists, primary screen, cell-based, fluorescence, single concentration; GPR7-expressing cells, fluorescence antagonist assay; 290,000 compounds, 1.1% hits; inhibition, % at 4.4 µM; in the data active = inhibition above about 16%, passing the limit was not always enough;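 note: cells stimulated with the agonist NPW; 0% = agonist with vehicle and 100% = vehicle without agonist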
# Target sequence (P48145 whole entry, looked up): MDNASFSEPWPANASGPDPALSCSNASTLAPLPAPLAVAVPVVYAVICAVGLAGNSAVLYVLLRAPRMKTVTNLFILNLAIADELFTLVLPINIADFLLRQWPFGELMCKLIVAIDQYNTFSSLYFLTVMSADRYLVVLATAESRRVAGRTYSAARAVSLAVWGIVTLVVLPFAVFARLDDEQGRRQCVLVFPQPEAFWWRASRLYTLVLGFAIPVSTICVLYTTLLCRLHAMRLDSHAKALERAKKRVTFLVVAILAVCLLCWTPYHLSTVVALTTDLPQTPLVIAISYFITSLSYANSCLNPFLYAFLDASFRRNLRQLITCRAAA
# Active calls of the source: *; . = not tested or not shown.
SMILES,CHO parental Ca,OX1R antag-1,GalR3 antagonist,OX1R antag-2,GPR7 antag
Cc1ccc2oc3c(SCc4nc5ccccc5[nH]4)nc(C)nc3c2c1,-23.6,58.0*,-0.3,-8.6,.
O=C1C(Cl)=C(N2CCN(c3ccccc3[N+](=O)[O-])CC2)C(=O)c2ccccc21,-15.4,54.9*,-4.5,-12.3,6.5
CCc1c(-c2ccccc2)nc2sc3c(c2c1N)CCCC3,0.6,49.4*,-2.5,-7.8,-12.0
O=C(CSc1nnc2ccccn12)NC(=O)c1cccc([N+](=O)[O-])c1,-0.5,43.2*,-6.2,-13.2,.
COc1cccc2c1Oc1ncccc1N(C(=O)CCC(=O)NCc1ccccc1)C2,-12.2,5.6,0.7,-17.1,11.5
COc1ccc(-c2cc3ccccc3n2CC(O)CNC(CO)(CO)CO)cc1 (stereo not given),-14.3,-1.7,-5.8,-16.6,14.7*
Cc1cc(C)c2oc(C(=O)N(Cc3ccccc3)C3CCS(=O)(=O)C3)cc(=O)c2c1 (stereo not given),1.9,20.3,3.9,-20.4,-9.2
CCCCNc1c(-c2ccc(SC3CCCCC3)cc2)nc2ccccn12,79.7*,30.6,-8.5,40.9,.
CCC(=O)OCC(=O)Nc1ccc(OC)cc1[N+](=O)[O-],-4.2,49.5*,0.4,-5.3,0.8
O=C(COc1ccccc1)Nc1c2c(nn1-c1ccccc1)CS(=O)(=O)C2,-11.1,17.2,-2.0,-2.2,7.3
CCOC(=O)/C(C#N)=C/Nc1ccccc1OC(F)(F)F,45.5*,11.1,-3.0,-37.1,-21.0
COC(=O)C1=C(N)N(c2ccccc2C(F)(F)F)C2=C(C(=O)CCC2)C1c1ccc2c(c1)OCO2 (stereo not given),47.9*,15.6,-4.8,-19.9,16.4
O=C1c2ccccc2S(=O)(=O)c2cc(C(=O)N3CCC(O)CC3)ccc21,0.6,75.4*,-2.1,-3.4,.
O=C(CCC(=O)c1ccc(F)cc1)Nc1cccc(Br)c1,38.1*,-4.0,-7.4,5.5,20.3
CCCCNC(=O)COC(=O)CNC(=O)c1cc(Cl)cc([N+](=O)[O-])c1,-8.8,76.8*,-1.3,-8.6,0.0
CN(C)c1ccc(/C=N/NC(=O)COc2ccccc2)cc1,1.1,15.0,-4.4,-20.0,-13.4
COc1ccc(C(=O)CSc2nnc(-c3cc4ccccc4cc3O)n2Cc2ccco2)cc1,-20.7,53.3*,-5.1,6.1,13.6
COC(=O)CSc1nc(-c2cccs2)ccc1C#N,-20.8,68.3*,-6.0,16.8,-4.9
Clc1ccccc1-c1nnc2sc(-c3ccncc3)nn12,-9.5,8.4,5.4,-11.9,6.2
CCCCc1c(-c2ccccc2OC)ncn1Cc1ccc(C)cc1,.,.,-7.3,.,.
CCOc1ccccc1NC(=O)CN1C(=O)COc2ccc(S(=O)(=O)N3CCOCC3)cc21,5.0,3.3,-7.2,-33.1,3.9
NCCCC[C@@H]1NC(=O)c2cc([N+](=O)[O-])cc(I)c2SC[C@@H](C(N)=O)NC(=O)[C@H](Cc2ccc(O)cc2)NC1=O,7.9,72.9*,.,-16.2,9.5
O=c1oc2ccccc2c(O)c1CN1CCCCC1,1.0,68.0*,-2.7,6.6,11.7
O=C(CCCOc1ccccc1)Nc1cccnc1,-6.0,23.8,-5.0,-10.9,-2.1
Cc1noc(C)c1CSc1nc2ccccc2nc1NS(=O)(=O)c1ccc(Cl)cc1,-7.6,60.8*,.,-9.2,-11.4
SMILES,CHO parental Ca,OX1R antag-1,GalR3 antagonist,OX1R antag-2,GPR7 antag
CCOC(=O)c1sc(NC(=O)CSc2n[nH]c(CC(C)C)n2)nc1C,-6.6,19.4,-4.8,-16.6,-10.6
O=C(COC(=O)c1cc[n+]([O-])cc1)Nc1ccc(SC(F)F)cc1,-3.1,28.5,0.6,5.4,-12.5
CCOc1cc(NC(=S)NCCc2ccccc2)c(OCC)cc1NC(C)=O,-22.0,17.7,-3.3,-44.7,-0.2
CCOC(=O)c1csc(-c2sccc2Br)n1,-8.4,44.9*,9.0,-11.4,-4.9
O=P(c1ccccc1)(c1ccccc1)c1cc(S(=O)(=O)O)ccc1O,.,.,-6.2,.,-0.6
COc1ccc(-c2n[nH]c(=S)n2-c2cc(OC)ccc2OC)cc1,-20.5,2.5,-4.7,-12.4,-7.3
